# Data from ChEMBL document CHEMBL2331542, “Synthesis and in vitro antibacterial activity of quinolone/naphthyridone derivatives containing 3-alkoxyimino-4-(methyl)aminopiperidine scaffolds” (2013).
# Test system: Escherichia coli
# Assay: Antibacterial activity against extended-spectrum beta-lactamase-producing Escherichia coli isolate 12-4
# Type: functional
# Summary of the method: (§1)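 MIC determined in vitro by a standard technique and defined as the lowest compound concentration giving complete inhibition of bacterial growth. The Gram-positive and Gram-negative panels were tested alongside gemifloxacin, levofloxacin and ciprofloxacin reference drugs.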
row,SMILES,MIC
1,CO/N=C1\CN(c2c(F)cc3c(=O)c(C(=O)O)cn(C4CC4)c3c2OC)CCC1N (stereo unspecified),16 µg/mL

# Test system: Escherichia coli
# Assay: Antibacterial activity against extended-spectrum beta-lactamase-producing Escherichia coli isolate 12-2
# Type: functional
# Summary of the method: as §1
row,SMILES,MIC
1,CO/N=C1\CN(c2c(F)cc3c(=O)c(C(=O)O)cn(C4CC4)c3c2OC)CCC1N (stereo unspecified),64 µg/mL

# Test system: Escherichia coli
# Assay: Antibacterial activity against extended-spectrum beta-lactamase-producing Escherichia coli isolate 12-1
# Type: functional
# Summary of the method: as §1
row,SMILES,MIC
1,CO/N=C1\CN(c2c(F)cc3c(=O)c(C(=O)O)cn(C4CC4)c3c2OC)CCC1N (stereo unspecified),64 µg/mL

# Test system: Escherichia coli
# Assay: Antibacterial activity against Escherichia coli isolate 12-5
# Type: functional
# Summary of the method: as §1
row,SMILES,MIC
1,CO/N=C1\CN(c2c(F)cc3c(=O)c(C(=O)O)cn(C4CC4)c3c2OC)CCC1N (stereo unspecified),64 µg/mL

# Test system: Escherichia coli
# Assay: Antibacterial activity against Escherichia coli isolate 12-4
# Type: functional
# Summary of the method: as §1
row,SMILES,MIC
1,CO/N=C1\CN(c2c(F)cc3c(=O)c(C(=O)O)cn(C4CC4)c3c2OC)CCC1N (stereo unspecified),128 µg/mL

# Test system: Escherichia coli
# Assay: Antibacterial activity against Escherichia coli isolate 12-1
# Type: functional
# Summary of the method: as §1
row,SMILES,MIC
1,CO/N=C1\CN(c2c(F)cc3c(=O)c(C(=O)O)cn(C4CC4)c3c2OC)CCC1N (stereo unspecified),2 µg/mL

# Test system: Escherichia coli
# Assay: Antibacterial activity against Escherichia coli ATCC 25922
# Type: functional
# Summary of the method: as §1
row,SMILES,MIC
1,CO/N=C1\CN(c2c(F)cc3c(=O)c(C(=O)O)cn(C4CC4)c3c2OC)CCC1N (stereo unspecified),4 µg/mL

# Test system: Streptococcus pneumoniae
# Assay: Antibacterial activity against Streptococcus pneumoniae isolate 12-5
# Type: functional
# Summary of the method: as §1
row,SMILES,MIC
1,CO/N=C1\CN(c2c(F)cc3c(=O)c(C(=O)O)cn(C4CC4)c3c2OC)CCC1N (stereo unspecified),2 µg/mL

# Test system: Streptococcus pneumoniae
# Assay: Antibacterial activity against Streptococcus pneumoniae isolate 12-2
# Type: functional
# Summary of the method: as §1
row,SMILES,MIC
1,CO/N=C1\CN(c2c(F)cc3c(=O)c(C(=O)O)cn(C4CC4)c3c2OC)CCC1N (stereo unspecified),0.25 µg/mL

# Test system: Staphylococcus epidermidis
# Assay: Antibacterial activity against methicillin-resistant Staphylococcus epidermidis isolate 12-35
# Type: functional
# Summary of the method: (§2)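 MIC determined in vitro by standard techniques, defined as the lowest compound concentration giving complete inhibition of bacterial growth. Gemifloxacin, levofloxacin and ciprofloxacin were tested alongside as reference drugs.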
row,SMILES,MIC
1,CO/N=C1\CN(c2c(F)cc3c(=O)c(C(=O)O)cn(C4CC4)c3c2OC)CCC1N (stereo unspecified),0.25 µg/mL

# Test system: Staphylococcus epidermidis
# Assay: Antibacterial activity against methicillin-resistant Staphylococcus epidermidis isolate 12-33
# Type: functional
# Summary of the method: as §2
row,SMILES,MIC
1,CO/N=C1\CN(c2c(F)cc3c(=O)c(C(=O)O)cn(C4CC4)c3c2OC)CCC1N (stereo unspecified),2 µg/mL

# Test system: Staphylococcus epidermidis
# Assay: Antibacterial activity against methicillin-resistant Staphylococcus epidermidis isolate 12-5
# Type: functional
# Summary of the method: as §2
row,SMILES,MIC
1,CO/N=C1\CN(c2c(F)cc3c(=O)c(C(=O)O)cn(C4CC4)c3c2OC)CCC1N (stereo unspecified),0.25 µg/mL

# Test system: Staphylococcus epidermidis
# Assay: Antibacterial activity against methicillin-sensitive Staphylococcus epidermidis isolate 12-3
# Type: functional
# Summary of the method: as §1
row,SMILES,MIC
1,CO/N=C1\CN(c2c(F)cc3c(=O)c(C(=O)O)cn(C4CC4)c3c2OC)CCC1N (stereo unspecified),0.25 µg/mL

# Test system: Staphylococcus epidermidis
# Assay: Antibacterial activity against methicillin-sensitive Staphylococcus epidermidis isolate 12-2
# Type: functional
# Summary of the method: as §1
row,SMILES,MIC
1,CO/N=C1\CN(c2c(F)cc3c(=O)c(C(=O)O)cn(C4CC4)c3c2OC)CCC1N (stereo unspecified),0.5 µg/mL

# Test system: Staphylococcus epidermidis
# Assay: Antibacterial activity against methicillin-sensitive Staphylococcus epidermidis isolate 12-1
# Type: functional
# Summary of the method: as §1
row,SMILES,MIC
1,CO/N=C1\CN(c2c(F)cc3c(=O)c(C(=O)O)cn(C4CC4)c3c2OC)CCC1N (stereo unspecified),0.25 µg/mL

# Test system: Staphylococcus aureus
# Assay: Antibacterial activity against methicillin-resistant Staphylococcus aureus isolate 12-15
# Type: functional
# Summary of the method: as §2
row,SMILES,MIC
1,CO/N=C1\CN(c2c(F)cc3c(=O)c(C(=O)O)cn(C4CC4)c3c2OC)CCC1N (stereo unspecified),0.25 µg/mL

# Test system: Staphylococcus aureus
# Assay: Antibacterial activity against methicillin-resistant Staphylococcus aureus isolate 12-13
# Type: functional
# Summary of the method: as §2
row,SMILES,MIC
1,CO/N=C1\CN(c2c(F)cc3c(=O)c(C(=O)O)cn(C4CC4)c3c2OC)CCC1N (stereo unspecified),0.25 µg/mL

# Test system: Staphylococcus aureus
# Assay: Antibacterial activity against methicillin-resistant Staphylococcus aureus isolate 12-3
# Type: functional
# Summary of the method: as §2
row,SMILES,MIC
1,CO/N=C1\CN(c2c(F)cc3c(=O)c(C(=O)O)cn(C4CC4)c3c2OC)CCC1N (stereo unspecified),0.25 µg/mL

# Test system: Staphylococcus aureus
# Assay: Antibacterial activity against methicillin-sensitive Staphylococcus aureus isolate 12-10
# Type: functional
# Summary of the method: as §1
row,SMILES,MIC
1,CO/N=C1\CN(c2c(F)cc3c(=O)c(C(=O)O)cn(C4CC4)c3c2OC)CCC1N (stereo unspecified),0.125 µg/mL

# Test system: Staphylococcus aureus
# Assay: Antibacterial activity against methicillin-sensitive Staphylococcus aureus isolate 12-7
# Type: functional
# Summary of the method: as §1
row,SMILES,MIC
1,CO/N=C1\CN(c2c(F)cc3c(=O)c(C(=O)O)cn(C4CC4)c3c2OC)CCC1N (stereo unspecified),8 µg/mL

# Test system: Staphylococcus aureus
# Assay: Antibacterial activity against methicillin-sensitive Staphylococcus aureus isolate 12-6
# Type: functional
# Summary of the method: as §1
row,SMILES,MIC
1,CO/N=C1\CN(c2c(F)cc3c(=O)c(C(=O)O)cn(C4CC4)c3c2OC)CCC1N (stereo unspecified),0.25 µg/mL

# Test system: Staphylococcus aureus
# Assay: Antibacterial activity against Staphylococcus aureus […]
# Type: functional
# Summary of the method: as §1
row,SMILES,MIC
1,CO/N=C1\CN(c2c(F)cc3c(=O)c(C(=O)O)cn(C4CC4)c3c2OC)CCC1N (stereo unspecified),0.06 µg/mL

# Test system: Pseudomonas aeruginosa
# Assay: Antibacterial activity against Pseudomonas aeruginosa isolate 12-2
# Type: functional
# Summary of the method: as §1
row,SMILES,MIC
1,CO/N=C1\CN(c2c(F)cc3c(=O)c(C(=O)O)cn(C4CC4)c3c2OC)CCC1N (stereo unspecified),16 µg/mL

# Test system: Pseudomonas aeruginosa
# Assay: Antibacterial activity against Pseudomonas aeruginosa isolate 12-1
# Type: functional
# Summary of the method: as §1
row,SMILES,MIC
1,CO/N=C1\CN(c2c(F)cc3c(=O)c(C(=O)O)cn(C4CC4)c3c2OC)CCC1N (stereo unspecified),16 µg/mL

# Test system: Pseudomonas aeruginosa
# Assay: Antibacterial activity against Pseudomonas aeruginosa ATCC 27853
# Type: functional
# Summary of the method: as §1
row,SMILES,MIC
1,CO/N=C1\CN(c2c(F)cc3c(=O)c(C(=O)O)cn(C4CC4)c3c2OC)CCC1N (stereo unspecified),4 µg/mL

# Test system: Klebsiella pneumoniae
# Assay: Antibacterial activity against extended-spectrum beta-lactamase-producing Klebsiella pneumoniae isolate 12-4
# Type: functional
# Summary of the method: as §1
row,SMILES,MIC
1,CO/N=C1\CN(c2c(F)cc3c(=O)c(C(=O)O)cn(C4CC4)c3c2OC)CCC1N (stereo unspecified),64 µg/mL

# Test system: Klebsiella pneumoniae
# Assay: Antibacterial activity against extended-spectrum beta-lactamase-producing Klebsiella pneumoniae isolate 12-2
# Type: functional
# Summary of the method: as §1
row,SMILES,MIC
1,CO/N=C1\CN(c2c(F)cc3c(=O)c(C(=O)O)cn(C4CC4)c3c2OC)CCC1N (stereo unspecified),16 µg/mL

# Test system: Klebsiella pneumoniae
# Assay: Antibacterial activity against extended-spectrum beta-lactamase-producing Klebsiella pneumoniae isolate 12-1
# Type: functional
# Summary of the method: as §1
row,SMILES,MIC
1,CO/N=C1\CN(c2c(F)cc3c(=O)c(C(=O)O)cn(C4CC4)c3c2OC)CCC1N (stereo unspecified),8 µg/mL

# Test system: Klebsiella pneumoniae
# Assay: Antibacterial activity against Klebsiella pneumoniae isolate 12-4
# Type: functional
# Summary of the method: as §1
row,SMILES,MIC
1,CO/N=C1\CN(c2c(F)cc3c(=O)c(C(=O)O)cn(C4CC4)c3c2OC)CCC1N (stereo unspecified),0.5 µg/mL

# Test system: Klebsiella pneumoniae
# Assay: Antibacterial activity against Klebsiella pneumoniae isolate 12-2
# Type: functional
# Summary of the method: as §1
row,SMILES,MIC
1,CO/N=C1\CN(c2c(F)cc3c(=O)c(C(=O)O)cn(C4CC4)c3c2OC)CCC1N (stereo unspecified),2 µg/mL

# Test system: Klebsiella pneumoniae
# Assay: Antibacterial activity against Klebsiella pneumoniae isolate 12-1
# Type: functional
# Summary of the method: as §1
row,SMILES,MIC
1,CO/N=C1\CN(c2c(F)cc3c(=O)c(C(=O)O)cn(C4CC4)c3c2OC)CCC1N (stereo unspecified),2 µg/mL
